{
  "source": "paper PMC5014123",
  "about": "(Nature communications, 2015)",
  "key": {"ADAM8 [1]": {"target": "T1, ADAM8 (Homo sapiens, UniProt P78325)", "T1 sequence (P78325 17-497)": "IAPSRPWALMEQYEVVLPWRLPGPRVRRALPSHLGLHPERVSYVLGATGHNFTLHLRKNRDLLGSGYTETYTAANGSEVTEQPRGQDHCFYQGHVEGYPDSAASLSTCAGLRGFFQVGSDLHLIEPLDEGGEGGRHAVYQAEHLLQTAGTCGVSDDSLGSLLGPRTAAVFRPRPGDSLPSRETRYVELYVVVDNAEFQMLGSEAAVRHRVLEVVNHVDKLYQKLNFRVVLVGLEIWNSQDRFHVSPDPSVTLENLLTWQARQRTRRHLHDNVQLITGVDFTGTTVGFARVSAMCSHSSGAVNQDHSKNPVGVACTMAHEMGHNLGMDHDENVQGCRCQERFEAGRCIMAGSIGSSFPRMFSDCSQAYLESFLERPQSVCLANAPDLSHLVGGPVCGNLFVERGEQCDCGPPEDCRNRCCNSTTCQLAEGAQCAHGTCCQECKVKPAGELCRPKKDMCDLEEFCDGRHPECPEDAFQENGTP", "type": "biochemical"}, "ADAM8 [2]": {"target": "T2, ADAM8 (Homo sapiens, UniProt P78325)", "T2 sequence (P78325 17-824)": "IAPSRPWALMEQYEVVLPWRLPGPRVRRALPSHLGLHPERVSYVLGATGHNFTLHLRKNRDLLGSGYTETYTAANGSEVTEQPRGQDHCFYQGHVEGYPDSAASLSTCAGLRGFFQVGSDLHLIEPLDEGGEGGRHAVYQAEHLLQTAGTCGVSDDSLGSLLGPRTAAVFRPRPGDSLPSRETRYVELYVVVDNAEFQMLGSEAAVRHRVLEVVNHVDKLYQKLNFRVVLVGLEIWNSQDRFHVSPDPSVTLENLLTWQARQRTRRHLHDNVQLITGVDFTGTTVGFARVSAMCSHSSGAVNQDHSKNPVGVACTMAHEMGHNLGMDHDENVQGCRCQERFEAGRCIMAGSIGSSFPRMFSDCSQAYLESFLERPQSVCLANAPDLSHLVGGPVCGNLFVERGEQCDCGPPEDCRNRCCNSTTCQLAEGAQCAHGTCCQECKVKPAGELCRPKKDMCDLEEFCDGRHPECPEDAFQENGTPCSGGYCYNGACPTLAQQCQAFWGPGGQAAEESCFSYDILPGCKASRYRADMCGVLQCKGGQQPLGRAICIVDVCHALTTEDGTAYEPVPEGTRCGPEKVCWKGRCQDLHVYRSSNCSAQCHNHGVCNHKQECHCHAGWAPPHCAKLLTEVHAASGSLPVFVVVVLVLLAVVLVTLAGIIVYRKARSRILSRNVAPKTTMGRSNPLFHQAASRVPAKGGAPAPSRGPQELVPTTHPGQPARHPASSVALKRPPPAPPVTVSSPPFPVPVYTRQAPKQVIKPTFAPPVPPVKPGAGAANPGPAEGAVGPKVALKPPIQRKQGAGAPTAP", "type": "cell-based"}, "MMP-2": {"test_system": "MMP-2", "assay": "PrAMA inference of MMP-2 activity in PDAC cell lines", "type": "cell-based, human", "conditions": "Panc1_A8 cells, 1 µM, 24 hours, relative to vehicle", "procedure,_shortened": "(§1)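 Cells were cultured in duplicate for 24 h in serum-free, phenol-red-free DMEM, and medium and sucrose-buffer membrane fractions were collected. […] Activities were inferred from fold-change cleavage rates against purified-enzyme specificity matrices, in three repeats. Panc1_A8 received 1 uM test compound for 24 h versus vehicle; AsPC-1 knockdowns were compared with shCtrl.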"}, "MMP-14": {"test_system": "MMP-14", "assay": "PrAMA inference of MMP-14 activity in PDAC cell lines", "type": "cell-based, human", "conditions": "Panc1_A8 cells, 1 µM, 24 hours, relative to vehicle", "procedure,_shortened": "as §1"}, "ADAM8 [3]": {"target": "T2, ADAM8", "assay": "PrAMA inference of ADAM8 activity in PDAC cell lines", "type": "cell-based", "conditions": "Panc1_A8 cells, 1 µM, 24 hours, relative to vehicle"}, "Panc1_A8 cells": {"test_system": "Panc1_A8 cells", "assay": "Invasion assay of Panc1_A8 cells", "type": "cell-based, human", "conditions": "matrigel, 10 µM, 18h", "procedure,_shortened": "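Panc1_ctrl and Panc1_A8 cells were run in duplicate with the ERK1/2 inhibitor U0126 (10 uM) for 18 h. Invasiveness is expressed relative to control. Statistics were by ANOVA and Student's t-test.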"}, "ERK1/2 phosphorylation": {"test_system": "ERK1/2 phosphorylation", "assay": "Western blot of ERK1/2 phosphorylation in Panc1 cells", "type": "cell-based, human", "conditions": "Panc1_A8 cells; BK-1361 500 nM; U0126 10 µM", "procedure,_shortened": "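ERK1/2 phosphorylation in Panc1_ctrl and Panc1_A8 cell lysates was detected by western blot with antibodies against the phosphorylated kinase forms, with or without 500 nM test compound.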"}},
  "note": "Like-named read-outs stand apart in the source and are kept apart here.",
  "data": [
    {"smiles": "CNC(=O)[C@@H](NC(=O)[C@H](CC(C)C)[C@H](O)C(=O)NO)C(C)(C)C", "note": "[BB-2516, Marimastat]", "values": [
      {"measurement": "IC50", "setting": "ADAM8 [1]", "result": "1.05 ± 0.154", "unit": "µM"},
      {"measurement": "IC50", "setting": "ADAM8 [2]", "result": "1.25 ± 0.103", "unit": "µM"}
    ]},
    {"smiles": "CNC(=O)[C@H](Cc1ccccc1)NC(=O)[C@H](CC(C)C)[C@H](CSc1cccs1)C(=O)NO", "note": "[BB-94, Batimastat]", "values": [
      {"measurement": "MMP-2 activity (PrAMA), Panc1_A8", "setting": "MMP-2", "result": "reduced"},
      {"measurement": "MMP-14 activity (PrAMA), Panc1_A8", "setting": "MMP-14", "result": "reduced"},
      {"measurement": "ADAM8 activity (PrAMA), Panc1_A8", "setting": "ADAM8 [3]", "result": "reduced"},
      {"measurement": "IC50", "setting": "ADAM8 [2]", "result": "0.057 ± 0.006", "unit": "µM"}
    ]},
    {"smiles": "N#CC(=C(/N)Sc1ccccc1N)/C(C#N)=C(/N)Sc1ccccc1N", "note": "[U0126]", "values": [
      {"measurement": "invasion of Panc1_A8 cells (ERK1/2 inhibitor)", "setting": "Panc1_A8 cells", "result": "decreased invasion"},
      {"measurement": "ERK1/2 phosphorylation (pERK1/2)", "setting": "ERK1/2 phosphorylation", "result": "blocked ERK1/2 phosphorylation"},
      {"measurement": "MMP-2 activity (PrAMA), Panc1_A8", "setting": "MMP-2", "result": "slight effect"},
      {"measurement": "MMP-14 activity (PrAMA), Panc1_A8", "setting": "MMP-14", "result": "greater effect"},
      {"measurement": "ADAM8 activity (PrAMA), Panc1_A8", "setting": "ADAM8 [3]", "result": "not affected"}
    ]}
  ]
}
